# Compound activity (PubChem)
# CASP6 VEID inh – caspase-6 (human) enzyme inhibition | P55212 | purified caspase-6, Z-VEID-R110 cleavage fluorescence | inhibition, % at 12.5 µM | 350,000 compounds, 0.53% hits | AID 686996;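 active = mean inhibition across replicates at least about 35%, with every replicate also reaching that limit, limit read from the data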;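 also: 0% = median of neutral control wells and 100% = no fluorescence left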
# UHRF1 MBD2 ctr – UHRF1 methyl-DNA binding inhibition; UHRF1 binding to methylated oligo, TR-FRET; inhibition, % at 4.4 µM; 370,000 compounds, 0.75% hits; in the data active = inhibition above about 21%;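 also: UHRF1 SRA domain binding a hemimethylated CpG hairpin DNA probe; 0% = median of test compound wells and 100% = reference inhibitor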
# LEDGF integ inh – blocks HIV-1 LEDGF/p75-dependent DNA integration; TR-FRET IN-LEDGF/p75 DNA integration, Eu/Cy5; inhibition, % at 3.7 µM; 370,000 compounds, 0.64% hits; AID 743269;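 active = inhibition above the screen-wide mean plus 3 SD, cut at about 13% in these data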;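 also: signal is the Cy5 over europium emission ratio at 671 and 618 nm; 0% = plate median of compound wells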
# TDP2 inh – blocks human TDP2 phosphodiesterase activity; recombinant TDP2, T5PNP hydrolysis, p-nitrophenol absorbance 415 nm; inhibition, % at 12.8 µM; 370,000 compounds, 0.34% hits;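 active = inhibition above the mean of all tested compounds plus 3 SD, set per campaign, cut at about 25% in these data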;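 also: 0% = DMSO with enzyme and 100% = buffer with substrate but no TDP2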
#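 Test system: Human TDP2 enzyme | Reagent: 5 mM T5PNP | Compound dosing: 12.8 µM single point, 1% DMSO | Incubation: Enzyme reaction with compound for 2 h at 37 °C | Technique: p-Nitrophenol epi absorbance | Read-out: % inhibition relative to enzyme-containing and enzyme-free wells | Benchmarks: High control without enzyme, low control DMSO plus TDP2 | Replicates: Singlicate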
# NSD2 HMT inh – inhibitors of human histone methyltransferase NSD2 | O96028 | NSD2 peptide methylation, AlphaScreen, 120 min | inhibition, % at 12.5 µM | 310,000 compounds, 0.54% hits; in the data active = inhibition above about 50%
# Target sequence (O96028 whole entry, looked up): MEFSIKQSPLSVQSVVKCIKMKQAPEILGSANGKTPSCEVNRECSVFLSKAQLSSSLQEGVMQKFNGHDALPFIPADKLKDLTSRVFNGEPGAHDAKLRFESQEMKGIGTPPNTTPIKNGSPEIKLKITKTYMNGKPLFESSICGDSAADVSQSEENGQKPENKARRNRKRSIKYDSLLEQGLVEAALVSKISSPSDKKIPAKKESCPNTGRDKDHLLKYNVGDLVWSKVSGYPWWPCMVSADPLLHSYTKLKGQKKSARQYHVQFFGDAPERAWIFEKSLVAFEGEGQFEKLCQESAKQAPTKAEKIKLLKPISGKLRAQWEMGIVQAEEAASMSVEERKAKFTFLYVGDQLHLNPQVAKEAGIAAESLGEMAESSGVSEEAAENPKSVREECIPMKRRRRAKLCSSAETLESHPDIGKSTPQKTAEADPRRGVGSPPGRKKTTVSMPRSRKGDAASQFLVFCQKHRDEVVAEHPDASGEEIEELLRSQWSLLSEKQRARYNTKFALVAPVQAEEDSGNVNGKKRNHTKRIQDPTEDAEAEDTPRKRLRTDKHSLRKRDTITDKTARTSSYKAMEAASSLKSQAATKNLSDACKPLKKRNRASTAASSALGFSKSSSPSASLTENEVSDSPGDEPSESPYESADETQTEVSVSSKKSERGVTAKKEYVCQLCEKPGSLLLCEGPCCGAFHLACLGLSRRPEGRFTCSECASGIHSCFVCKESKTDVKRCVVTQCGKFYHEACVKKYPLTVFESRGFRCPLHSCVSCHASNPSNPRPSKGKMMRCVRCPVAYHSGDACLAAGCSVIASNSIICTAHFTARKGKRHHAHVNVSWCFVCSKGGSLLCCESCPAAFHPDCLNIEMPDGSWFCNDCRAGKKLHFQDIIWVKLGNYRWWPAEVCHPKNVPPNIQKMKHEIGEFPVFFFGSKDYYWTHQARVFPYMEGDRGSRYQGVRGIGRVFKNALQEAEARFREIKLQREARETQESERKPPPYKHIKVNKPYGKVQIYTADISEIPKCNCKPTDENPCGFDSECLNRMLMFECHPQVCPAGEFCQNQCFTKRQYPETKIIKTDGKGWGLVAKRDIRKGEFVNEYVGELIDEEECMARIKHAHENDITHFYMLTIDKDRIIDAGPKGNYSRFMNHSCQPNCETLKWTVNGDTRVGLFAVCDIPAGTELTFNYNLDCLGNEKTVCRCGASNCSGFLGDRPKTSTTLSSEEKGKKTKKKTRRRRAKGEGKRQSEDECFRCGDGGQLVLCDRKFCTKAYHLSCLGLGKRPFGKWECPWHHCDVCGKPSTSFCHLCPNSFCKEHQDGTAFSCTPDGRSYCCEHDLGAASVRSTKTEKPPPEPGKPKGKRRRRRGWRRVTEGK
# MBD2 inh – inhibitors of human MBD2 binding to methylated oligonucleotide. Q9UBB5. TR-FRET. inhibition, % at 4.4 µM. 370,000 compounds, 0.31% hits. AID 686964; in the data active = inhibition above about 13%
# Starred values were filed as active, the others as inactive; · = no result shown. Only some compounds are listed: those with a hit (about 1.9% of all), similar ones and a draw of the others.
SMILES,CASP6 VEID inh,UHRF1 MBD2 ctr,LEDGF integ inh,TDP2 inh,NSD2 HMT inh,MBD2 inh
C=CCn1c2ccccc2n2nc(C)c(=O)nc12,·,-3,2,0,2,0
COc1cccc(CC2(CO)CCCN(Cc3ccc(CN4CCCCC4)s3)C2)c1 (stereo not drawn),-11,27*,-1,2,2,2
CCS(=O)(=O)N1CC2(C1)[C@H](c1ccccc1)[C@@H](CO)N2C(=O)C1CCC1,0,·,·,·,·,·
N#C/C(=C\c1ccc(O)cc1)C(=O)N1CCCC1,5,21*,-2,8,0,8
Cc1noc(C)c1NC(=O)Nc1ccc2c(c1)CC(=O)N([C@H](C)CO)C[C@H](C)[C@@H](CN(C)Cc1ccncc1)O2,-1,·,·,·,·,·
N#Cc1c(NC(=O)c2ccc([N+](=O)[O-])o2)sc2c1CCC2,59*,-1,-1,-1,·,-7
COc1ccc(C2C(C(C)=O)=C(C)N=c3s/c(=C\c4cc(C)n(C)c4C)c(=O)n32)c(OC)c1 (stereo not drawn),·,-14,2,0,-1,-6
COc1cccc(-c2cnc3c(c2)C(=O)N([C@H](C)CO)C[C@H](C)[C@@H](CN(C)Cc2ccc(F)cc2)O3)c1,3,·,·,·,·,·
O=C(CSc1nnc(-c2ccco2)o1)c1ccccc1,·,0,3,-3,4,-3
Cn1c(SCC(=O)Nc2sccc2C#N)nnc1C1CC1,1,27*,1,-4,1,1
CCOC(=O)c1cc2c(=O)n3cccc(C)c3nc2n(Cc2ccco2)c1=NC(=O)c1cccnc1,·,1,3,0,·,4
CC1CC(C)CN(S(=O)(=O)c2ccc(F)c(C(=O)NC3CCCCC3C)c2)C1 (stereo not drawn),62*,0,0,3,-1,-1
CCC1CCc2sc(C(=O)NNC(=O)c3ccncc3)cc2C1 (stereo not drawn),59*,-1,-1,-16,5,-4
CCC(=O)c1ccc(OCc2ccc(C(=O)c3ccccc3)cc2)cc1,-3,22*,-1,-2,10,9
C[C@H](CO)N1C[C@H](C)[C@H](CN(C)C(=O)Nc2ccc(F)cc2)Oc2ncc(C3=CCCCC3)cc2C1=O,2,·,·,·,·,·
COc1ccc(/C=C/C(=O)NCC(=O)N2CCC(N(C)CCN3CCOCC3)CC2)cc1OC,-12,22*,-1,-5,-2,3
COC(=O)c1ccc2nc(-c3cccc(Cl)c3)c(Cc3ccccc3C(F)(F)F)n2c1,-1,22*,0,10,·,13
CCN(CC)c1nc(C(F)(F)F)nc2c1nnn2Cc1ccccc1,3,39*,-4,-13,-2,4
NS(=O)(=O)c1ccc(N=Nc2c(O)c(C(=O)O)cc3ccccc23)cc1,9,2,-1,-17,16,-14
O=C(C[C@H]1CC[C@H]2[C@@H](COC[C@H](O)CN2Cc2ccc(F)cc2)O1)NCc1ccccc1Cl,-1,·,·,·,·,·
CN(CCc1cnn(C)c1)C(=O)CCc1nnc(CCCc2ccccc2)o1,0,48*,1,7,-2,-3
CCCc1nc2c3ccccc3ccn2c1Cc1cccc(F)c1,1,21*,4,-16,·,4
C[C@@H]1CN([C@@H](C)CO)C(=O)c2cc(NC(=O)NC3CCCCC3)ccc2O[C@@H](C)CCCCO[C@@H]1CN(C)C,1,·,·,·,·,·
CCCNC(=O)N(C)C[C@@H]1Oc2ncc(C#CCC(C)C)cc2C(=O)N([C@@H](C)CO)C[C@H]1C,-2,·,·,·,·,·
COCC(=O)N(C)C[C@@H]1Oc2ncc(-c3ccc(C#N)cc3)cc2C(=O)N([C@@H](C)CO)C[C@@H]1C,-8,·,·,·,·,·
O=C(O)c1ccccc1C1Nc2ccccc2C(=O)N1CCCN1CCOCC1 (stereo not drawn),1,40*,3,-2,-1,5
O=C(COC(=O)c1ccc(O)cc1)NCCCc1ccccc1,0,-3,0,16,-6,0
Cn1cccc1/C=N/NC(=O)c1cccnc1,·,-4,1,-2,2,-2
COc1cc2c(c(Br)c1N)-c1cc(Br)c(N)cc1C2=O,-1,-1,-2,-6,-2,-2
